# Test results taken from ChEMBL document CHEMBL4706641, “Novel Carboline Fungal Histone Deacetylase (HDAC) Inhibitors for Combinational Treatment of Azole-Resistant Candidiasis” (J Med Chem, 2021).
# Activity calls are given as the source filed them. The rule behind the calls is not given here.
# Columns and labels:
# [1] = biological target: Histone deacetylase (Homo sapiens) (UniProt Q13547+O15379+Q9UBN7+Q92769+Q9UQL6+Q8WUI4+Q9BY41+Q96DB2+P56524+Q9UKV0+Q969S8); experiment: Inhibition of HDAC in HUVEC using Boc-Lys(Ac)-AMC substrate incubated for 18 hrs by fluorescence based assay; type: protein assay
# How it was run: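 Human total HDAC in whole HUVEC cells: about 15000 cells/well, 24 h at 37 °C/5% CO₂ before compound; then Boc-Lys(Ac)-AMC 33 μM, 37 °C 6 h, trypsin/Nonidet P-40 stop 2 h, fluorescence Ex 360/Em 460 nm. Inhibition relative to control after blank subtraction; three independent experiments.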
# Candida albicans [2] = experiment: Antifungal activity against Candida albicans 10061 incubated for 48 hrs by microdilution assay; type: functional
# How it was run: (§1)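 Checkerboard broth microdilution per CLSI M27-A3 (modified), clinical Candida isolates. Exponential cells in RPMI 1640 (MOPS-buffered) at 10³ cells/mL; fluconazole 0.25–64 μg/mL crossed with test compound 2–64 μg/mL (final). 48 h at 35 °C; OD630 read with background subtracted. MIC80 = 80% growth inhibition; FICI ≤0.5 synergy, >4 antagonism.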
# Candida tropicalis [3] = experiment: Synergistic antifungal activity against Candida tropicalis assessed as potentiation of ITC antifungal activity by measuring ITC incubated for 48 hrs in presence of fluconazole by checkerboard microdilution assay; type: functional, organism-based
# Candida albicans [4] = experiment: Down regulation of CDR2 mRNA expression in Candida albicans 0304103 at 32 ug/ml incubated for 24 hrs in presence of 32 ug/ml fluconazole by RT-PCR analysis; type: functional; settings: dose 32.0 µg/ml
# How it was run: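 C. albicans 0304103 (initial 1 × 10⁶ cells/mL) treated with DMSO, fluconazole 32 μg/mL, compound 32 μg/mL, or both in YEPD medium, 35 °C for 24 h. Total RNA extracted, reverse transcribed, real-time PCR for 40 cycles; fold change by 2^−ΔΔCt with ACT1 as internal control.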
# Candida albicans [5] = experiment: Up-regulation of MDR1 mRNA expression in Candida albicans 0304103 at 32 ug/ml incubated for 24 hrs in presence of 32 ug/ml fluconazole by RT-PCR analysis; type: functional; settings: dose 32.0 µg/ml
# How it was run: (§2)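 Cells from a 1 × 10⁶ cells/mL starting suspension were split into DMSO control, FLC 32 μg/mL, test compound 32 μg/mL and combination (32 + 32 μg/mL) groups, then incubated 24 h at 35 °C in YEPD. Total RNA was extracted and reverse-transcribed. Real-time PCR ran 40 cycles (95 °C 5 s, 60 °C 34 s). Fold change was calculated by 2^−ΔΔCt against ACT1.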
# Candida albicans [6] = experiment: Synergistic antifungal activity against Candida albicans 0304103 assessed as potentiation of fluconazole antifungal activity incubated for 48 hrs in presence of fluconazole by checkerboard microdilution assay; type: functional, organism-based; how it was run: as §1
# Candida albicans [7] = experiment: Inhibition of biofilm formation in Candida albicans 0304103 at 64 ug/ml incubated for 24 hrs in presence of fluconazole by XTT reduction assay; type: functional, organism-based; settings: dose 64.0 µg/ml
# How it was run: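 C. albicans 0304103 at 1.0 × 10⁶ CFU/mL in RPMI 1640 allowed to adhere 90 min at 37 °C, washed with PBS, then fresh medium with fluconazole 2–32 μg/mL and/or compound 0.12–64 μg/mL added; 24 h at 37 °C. Biofilm metabolic activity by XTT reduction, OD490. Three independent experiments.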
# Candida albicans [8] = experiment: Synergistic antifungal activity against Candida albicans 0304103 incubated for 48 hrs in presence of fluconazole by microdilution assay; type: functional; how it was run: as §1
# Candida albicans [9] = experiment: Induction of morphological changes in Candida albicans assessed as reduction in morphological conversion from yeast to hypha forms at 32 ug/ml incubated for 3 hrs in presence of 32 ug/ml fluconazole by inverse fluorescence microscopy; type: functional, organism-based; settings: dose 32.0 µg/ml
# How it was run: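 Exponential C. albicans at 2 × 10⁶ cells/mL in Spider medium (hypha-inducing), drugs alone or combined, DMSO control; 3 h at 37 °C, then observed and photographed by inverted fluorescence microscopy. Three independent experiments.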
# Candida albicans [10] = experiment: Synergistic antifungal activity against Candida albicans 4108 incubated for 48 hrs in presence of fluconazole by microdilution assay; type: functional; how it was run: as §1
# Candida albicans [11] = experiment: Antifungal activity against Candida albicans 0304103 incubated for 48 hrs by microdilution assay; type: functional; settings: Candida albicans, 0304103, read-out: MIC80; how it was run: as §1
# Candida albicans [12] = experiment: Antifungal activity against Candida albicans 9884 incubated for 48 hrs by microdilution assay; type: functional; how it was run: as §1
# [Candida] auris = Synergistic antifungal activity against Candida auris assessed as potentiation of ITC antifungal activity by measuring ITC incubated for 48 hrs in presence of fluconazole by checkerboard microdilution assay; type: functional, organism-based; settings: Candidozyma auris
# Pichia kudriavzevii = experiment: Synergistic antifungal activity against Candida krusei 10153 assessed as fluconazole MIC incubated for 48 hrs in presence of fluconazole by microdilution assay (reference value: fluconazole alone MIC = […] ug/ml); type: functional
# Candida albicans [13] = experiment: Synergistic antifungal activity against Candida albicans 0304103 at 32 ug/ml incubated for 48 hrs in presence of 32 ug/ml fluconazole by microdilution assay; type: functional, organism-based; settings: dose 32.0 µg/ml
# Candida albicans [14] = experiment: Antifungal activity against Candida albicans 0304103 infected in ICR mouse model of candidiasis assessed as reduction in fungal invasion by measuring clusters of fungal infiltration in renal pelvis/medulla at 10 mg/kg, ip dosed 24 hrs post infection and co-treated with 1 mg/kg, ip fluconazole and measured after 5 days by H and E staining based microscopical analysis; type: functional, organism-based; settings: time 5.0 day
# How it was run: (§3)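 Two ICR mice per group, infected and treated as in the kidney burden model (IV 5 × 10⁵ C. albicans 0304103; IP compound 10 mg/kg, fluconazole 1 mg/kg, or combination, 5 days). Kidneys fixed in 4% paraformaldehyde, paraffin-embedded, 4 μm sections, H&E stained, examined at 40× and 200×.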
# Candida albicans [15] = experiment: Synergistic antifungal activity against Candida albicans 10061 assessed as potentiation of fluconazole antifungal activity by measuring FICI incubated for 48 hrs in presence of fluconazole by checkerboard microdilution assay; type: functional
# How it was run: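 Checkerboard broth microdilution per CLSI M27-A3 (modified), clinical Candida isolates. 48 h at 35 °C; OD630 read with background subtracted. MIC80 = 80% growth inhibition; FICI ≤0.5 synergy, >4 antagonism.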
# Candida albicans [16] = experiment: Synergistic antifungal activity against Candida albicans 9172 incubated for 48 hrs in presence of fluconazole by microdilution assay; type: functional; how it was run: as §1
# Candida albicans [17] = experiment: Up-regulation of MDR1 mRNA expression in Candida albicans 0304103 at 32 ug/ml incubated for 24 hrs by RT-PCR analysis; type: functional; settings: dose 32.0 µg/ml; how it was run: as §2
# Candida tropicalis [18] = experiment: Synergistic antifungal activity against Candida tropicalis assessed as potentiation of VRC antifungal activity by measuring VRC incubated for 48 hrs in presence of fluconazole by checkerboard microdilution assay; type: functional, organism-based
# Candida albicans [19] = experiment: Antifungal activity against Candida albicans 0304103 infected in ICR mouse model of candidiasis assessed as reduction in morphological changes of budded-to-hyphal transition at 10 mg/kg, ip dosed 24 hrs post infection and measured after 5 days by H and E staining based microscopical analysis; type: functional, organism-based; settings: time 5.0 day; how it was run: as §3
structure (smiles),measurement,setting,value
O=C(Cc1ccc(OCCCn2c3c(c4cccc(Cl)c42)CCNC3)cc1)NO,inhibition,[1],inactive
same,MIC80,Candida albicans [2],> 64 µg/mL
same,Activity,Candida tropicalis [3],Active
same,Activity,Candida albicans [4],Active
same,fold change (FC),Candida albicans [5],8
same,Activity,Candida albicans [6],Dose-dependent effect
same,inhibition,Candida albicans [7],Active
same,MIC80,Candida albicans [8],2 µg/mL
same,Activity,Candida albicans [9],Active
same,MIC80,Candida albicans [10],2 µg/mL
same,MIC80,Candida albicans [11],> 64 µg/mL
same,MIC80,Candida albicans [12],64 µg/mL
same,Activity,[Candida] auris,Active
same,MIC80,Pichia kudriavzevii,8 µg/mL
same,Activity,Candida albicans [13],Active
same,Activity,Candida albicans [14],Active
same,fractional inhibitory concentration index (FICI),Candida albicans [15],0.062
same,MIC80,Candida albicans [16],2 µg/mL
same,Activity,Candida albicans [17],Active
same,Activity,Candida tropicalis [18],Active
same,Activity,Candida albicans [19],inactive
